Source: ChEMBL document CHEMBL1799922, “Synthesis and antimycobacterial activity of prodrugs of indeno[2,1-c]quinoline derivatives” (Eur J Med Chem, 2011)
In brackets after ≈: the same amount, converted by molar mass.

What was measured:
[1] = test system: Mycobacterium tuberculosis; assay: Antimicrobial activity against Mycobacterium tuberculosis H37Rv ATCC 27294 after 16 to 24 hrs by microplate alamar blue assay; format: functional
Summary of the method: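 M. tuberculosis H37Rv inoculum 2×10^5 cfu/mL (100 µL) added to twofold dilutions in Middlebrook 7H12 medium; final test range 128 µM to 0.5 µM from 12.8 mM DMSO stocks. Incubated 37 °C; day 7 Tween 80 plus Alamar Blue added, further 16-24 h at 37 °C. Fluorescence ex 530/em 590 nm; MIC = lowest concentration giving >90% fluorescence reduction versus replicate bacteria-only controls. Rifampin, isoniazid controls.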

[2] = Cytotoxicity against human U937 cells assessed as cell viability at 1.25 ug/ml after 72 hrs by MTT assay; format: cell-based, U-937; conditions: read-out: Activity
Summary of the method: (§1)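 U937 human monocytic cells plated at 1 × 10^5 cells/mL and allowed to adhere for 1 h at 37 °C in 5% CO2. Non-adherent cells were washed off with RPMI 1640. Adherent cells were exposed to compound in triplicate, with medium alone as the live control and 3% Tween 20 as the dead control. MTT (5 mg/mL in PBS) was then added for 3 h at 37 °C. Formazan was dissolved in 0.4 M HCl/isopropanol and absorbance read at 600 nm. Results are expressed as % cell viability.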

[3] = Cytotoxicity against human U937 cells assessed as cell viability at 10 ug/ml after 72 hrs by MTT assay; format: cell-based, U-937; conditions: read-out: Activity; summary of the method: as §1
Serum = assay: Stability of the compound in 80% human blood serum assessed as hydrolysis to 2-bromo-6-(1H-imidazol-1-yl)-7H-indeno[2,1-c]quinolin-7-one oxime at 1 mg after 24 hrs at 37 degC by LC-MS analysis; format: ADME, cell-free; parameters: scale not given: the % may be the effect or the level left
Summary of the method: (§2)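 Enzymatic hydrolysis: 1 mg prodrug dissolved in 1 mL ethanol, then 200 µL preheated human blood serum diluted to 80% with 0.16 M phosphate buffer (pH 7.4) was added. Samples were kept at 37 °C (24 h) and centrifuged 10 min at 10,000 rpm. Remaining prodrug in the supernatant was monitored by TLC and LC-MS. t1/2 is the time to 50% hydrolysis.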

[4] = Stability of the compound in 10% aqueous ammonia buffer at pH 8 assessed as hydrolysis to 2-bromo-6-(1H-imidazol-1-yl)-7H-indeno[2,1-c]quinolin-7-one oxime at 1 mg at 37 degC by LC-MS analysis; format: physicochemical; parameters: scale not given: the % may be the effect or the level left
Summary of the method: (§3)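 Chemical hydrolysis: 1 mg prodrug dissolved in 1 mL of 10% aqueous ammonia in methanol (pH 8) and held in a thermostatted water bath at 37 °C, up to 24 h. Conversion to the parent oxime was followed by TLC and LC-MS. t1/2 is the time to 50% hydrolysis.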

[5] = Half life in human blood serum by LC-MS analysis; format: ADME, cell-free, Plasma; summary of the method: as §2
[6] = Half life in 10% aqueous ammonia buffer at pH 8 assessed as hydrolysis to 2-bromo-6-(1H-imidazol-1-yl)-7H-indeno[2,1-c]quinolin-7-one oxime at 37 degC by LC-MS analysis; format: physicochemical; summary of the method: as §3
[7] = Octanol-water partition coefficient, log P of the compound at pH 7.4 at room temperature by UV spectrophotometric analysis; format: physicochemical
Summary of the method: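 Shake-flask method at room temperature: 1-octanol and phosphate buffer (pH 7.4) were pre-saturated by shaking for 24 h. Compound at 10^-4 M in equal volumes of both phases was shaken vigorously for 1 h, left to stand 15 min, then centrifuged 10 min at 10,000 rpm. UV absorbance of each phase was read at 280 nm against blanks, and P was taken as the octanol/water absorbance ratio.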

[8] = Cytotoxicity against human U937 cells assessed as cell viability at 5 ug/ml after 72 hrs by MTT assay; format: cell-based, U-937; conditions: read-out: Activity; summary of the method: as §1
[9] = Cytotoxicity against human U937 cells assessed as cell viability at 20 ug/ml after 72 hrs by MTT assay; format: cell-based, U-937; conditions: read-out: Activity; summary of the method: as §1
[10] = Selectivity index, ratio CC50 for human U937 cells to MIC for Mycobacterium tuberculosis H37Rv ATCC 27294; format: functional, U-937

Row | SMILES | MIC [1] [µg/mL] | viability at 72 h, 1.25 ug/ml [2] [%] | viability at 72 h, 10 ug/ml [3] [%] | Activity (Serum) | Activity [4] [%] | half-life [5] [h] | half-life [6] [h] | logD [7] | viability at 72 h, 5 ug/ml [8] [%] | viability at 72 h, 20 ug/ml [9] [%] | Selectivity Index [10]
1 | CC(=O)NCC(=O)O/N=C1\c2ccccc2-c2c1c(N1CCN(c3ccccn3)CC1)nc1ccc(Br)cc21 | 6 (≈ 10.2 µM) | 83 | 77 | 95% | 95 | 192 | 144 | 1.2 |  |  | 
2 | CC(C)(C)OC(=O)N1CCC[C@H]1C(=O)O/N=C1\c2ccccc2-c2c1c(-n1ccnc1)nc1ccc(Br)cc21 | 0.39 (≈ 0.663 µM) | 87 | 74 | 95% | 90 | 24 | 12 | 1.3 | 86 | 78 | >102
3 | CCCCC(=O)O/N=C1\c2ccccc2-c2c1c(-n1ccnc1)nc1ccc(Br)cc21 | 0.28 (≈ 0.589 µM) | 85 | 75 | 90% | 90 | 144 | 72 | 1.6 | 82 | 51 | 60
4 | CC1(OC(=O)CC(F)(F)F)c2ccccc2-c2c1c(-n1ccnc1)nc1ccc(Br)cc21 (stereo not given) | 0.5 (≈ 0.995 µM) | 92 | 62 |  | 96 | 480 | 24 | 1.8 | 80 | 26 | 22.4
5 | CCC(=O)O/N=C1\c2ccccc2-c2c1c(-n1ccnc1)nc1ccc(Br)cc21 | 0.29 (≈ 0.648 µM) | 84 | 75 | 90% | 95 | 84 | 48 | 1.2 | 86 | 67 | >137
6 | CCCCC(=O)OC1(C)c2ccccc2-c2c1c(-n1ccnc1)nc1ccc(Br)cc21 (stereo not given) | 1.53 (≈ 3.21 µM) | 91 | 48 | Not Active | 90 |  | 288 | 1.7 | 75 | 4 | 5.6
7 | CCCCCC(=O)O/N=C1\c2ccccc2-c2c1c(-n1ccnc1)nc1ccc(Br)cc21 | 1.5 (≈ 3.07 µM) | 81 | 100 | 85% | 90 | 240 | 144 | 2.1 |  |  | 
8 | CC(C)(C)OC(=O)NC(Cc1cccc(F)c1)C(=O)O/N=C1\c2ccccc2-c2c1c(N1CCN(c3ccccn3)CC1)nc1ccc(Br)cc21 (stereo not given) | 2.98 (≈ 3.96 µM) | 92 | 79 | 95% | 95 | 144 | 72 | 1.1 | 90 | 84 | >13
9 | CCCCCCCCC(=O)O/N=C1\c2ccccc2-c2c1c(-n1ccnc1)nc1ccc(Br)cc21 | 0.39 (≈ 0.734 µM) | 87 | 77 | 95% | 95 | 72 | 24 | 1.9 | 85 | 72 | >102
10 | CC(C)(C)OC(=O)N[C@H](C(=O)O/N=C1\c2ccccc2-c2c1c(N1CCN(c3ccccn3)CC1)nc1ccc(Br)cc21)C(C)(C)C | 1.52 (≈ 2.17 µM) | 92 | 87 | 11% | 95 |  | 48 | 1.5 | 86 | 82 | >26
11 | CCCCCCC(=O)O/N=C1\c2ccccc2-c2c1c(-n1ccnc1)nc1ccc(Br)cc21 | 0.36 (≈ 0.715 µM) | 85 | 67 | 85% | 95 | 192 | 48 | 1.5 | 80 | 60 | >111
12 | O=C(CCCCBr)O/N=C1\c2ccccc2-c2c1c(N1CCN(c3ccccn3)CC1)nc1ccc(Br)cc21 | 2.03 (≈ 3.13 µM) | 99 | 79 | 10% | 95 |  | 96 | 1.5 | 94 | 80 | >20
13 | CCCCCCCCCC(=O)O/N=C1\c2ccccc2-c2c1c(-n1ccnc1)nc1ccc(Br)cc21 | 3 (≈ 5.5 µM) | 100 | 81 | 90% | 90 | 144 | 24 | 1.4 |  |  | 
14 | CC(C)(C)OC(=O)NCC(=O)O/N=C1\c2ccccc2-c2c1c(N1CCN(c3ccccn3)CC1)nc1ccc(Br)cc21 | 1.55 (≈ 2.41 µM) | 87 | 63 | 95% | 95 | 24 | 3.6 | 0.7 | 82 | 49 | 22
15 | CC(C)[C@H](NC(=O)OCC1c2ccccc2-c2ccccc21)C(=O)O/N=C1\c2ccccc2-c2c1c(N1CCN(c3ccccn3)CC1)nc1ccc(Br)cc21 | 1.47 (≈ 1.82 µM) | 85 | 81 | 7% | 96 |  | 24 | 1.8 | 89 | 80 | >27
16 | C[C@H](NC(=O)OC(C)(C)C)C(=O)O/N=C1\c2ccccc2-c2c1c(N1CCN(c3ccccn3)CC1)nc1ccc(Br)cc21 | 6 (≈ 9.12 µM) | 100 | 100 | 66% | 95 | 480 | 48 | 1.7 |  |  | 
17 | CC(C)(C)OC(=O)NCC(=O)OC1(C)c2ccccc2-c2c1c(-n1ccnc1)nc1ccc(Br)cc21 (stereo not given) | 2.03 (≈ 3.69 µM) | 90 | 62 | Not Active | 97 |  | 24 | 1.8 | 83 | 28 | 6
18 | CCCC(=O)O/N=C1\c2ccccc2-c2c1c(-n1ccnc1)nc1ccc(Br)cc21 | < 0.2 | 85 | 69 | 90% | 95 | 96 | 36 | 1.5 | 88 | 70 | >200
19 | CCCCCCCC(=O)OC1(C)c2ccccc2-c2c1c(-n1ccnc1)nc1ccc(Br)cc21 (stereo not given) | 3.42 (≈ 6.6 µM) | 87 | 52 | Not Active | 90 |  | 264 | 1.8 | 72 | 17 | 2.5
